Screens as filed in PubChem.
APP 5'UTR act = APP 5'UTR luciferase reporter activation | SH-SY5Y APP 5'UTR luciferase reporter, luminescence; zero percent = DMSO vehicle wells | activation, % at 2 µM | 190,000 compounds, 1% hits;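 active = activation above a set limit, based on mean plus 3 SD of controls, cut at about 140% in these data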
NF-kB expr up = NF-kB expression increase, human neuronal cells; fold change at 12.5 µM; 190,000 compounds, 1.6% hits; AID 1239; NF-kB reporter expression; active compounds read high; in the data active = fold change above about 3.3
FLuc act counter = affects firefly luciferase, flagging false hits in luciferase stimulation screens. P08659. ATPlite luciferase biochemical, luminescence, 10 min; 0 = ATP-free wells, 1 = DMSO control. activation factor at 10 µM. 200,000 tested, under 10 active;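 active = luciferase activation factor, scaled between plate controls, of at least 2 with compound at 10 µM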
Target sequence (P08659 whole entry, looked up): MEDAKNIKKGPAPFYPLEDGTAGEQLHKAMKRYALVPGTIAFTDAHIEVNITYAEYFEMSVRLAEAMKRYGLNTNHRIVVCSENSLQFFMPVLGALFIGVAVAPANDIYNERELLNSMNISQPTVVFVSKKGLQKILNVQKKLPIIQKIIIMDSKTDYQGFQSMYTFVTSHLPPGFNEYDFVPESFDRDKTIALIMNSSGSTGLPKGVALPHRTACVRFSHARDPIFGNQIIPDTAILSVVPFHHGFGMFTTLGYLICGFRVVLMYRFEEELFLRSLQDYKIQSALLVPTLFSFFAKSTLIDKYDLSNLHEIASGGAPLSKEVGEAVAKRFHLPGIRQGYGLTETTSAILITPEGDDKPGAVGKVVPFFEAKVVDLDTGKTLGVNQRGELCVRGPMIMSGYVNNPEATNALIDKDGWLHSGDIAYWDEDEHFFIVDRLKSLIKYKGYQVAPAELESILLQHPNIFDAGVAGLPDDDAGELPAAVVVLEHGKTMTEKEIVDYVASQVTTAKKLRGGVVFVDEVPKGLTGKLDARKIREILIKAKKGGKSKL
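Material: Luciferase/luciferin reagent mix; Doses: test compounds dosed from 2 mM stocks in 100% DMSO; Schedule: 10 min incubation after luciferase reagent addition, room temperature; Measured by: luminescence from luciferase reaction; Read-out: luminescence gain marking luciferase activators.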
APP transl inh = APP translation inhibition; 190,000 compounds, 0.82% hits; SH-SY5Y APP 5'UTR-luciferase reporter, luminescence; inhibition, % at 2 µM;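 active = inhibition above a set limit, derived from the sample mean plus 3 SD, cut at about 45% in these data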
FLuc inh counter = Photinus pyralis luciferase inhibition counter-screen; P08659; ATPLite firefly luciferase biochemical luminescence, 10 min; inhibition, % at 10 µM; 200,000 compounds, 1.5% hits; AID 1006;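 active = inhibition above about 50% when tested at 10 µM, limit read from the data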
STAT1 act = STAT1 signaling activation; NIH 3T3 STAT1-luciferase reporter, IFN-gamma, luminescence; 100% = IFN-gamma alone, no compound; 200,000 compounds, 2.6% hits; AID 932; activation (% of control), % at 5.5 µM;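 active = activation above the screen-wide mean activation plus 3 SD, cut at about 130% in these data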
Hits are given with their value; . = inactive; / = no result given. Only some compounds are listed: those with a hit (about 4.8% of all), similar ones and a draw of the others.

SMILES | APP 5'UTR act | NF-kB expr up | FLuc act counter | APP transl inh | FLuc inh counter | STAT1 act
CC1CCN(C(=O)/C=C/c2ccc(C(C)(C)C)cc2)CC1 | . | . | . | . | . | .
COc1cccc(-c2cc(=O)c3cc(NC(=O)c4ccccc4)ccc3[nH]2)c1 | . | . | . | 86.8 | . | .
O=c1c2ccccc2nnn1COc1ccc(Cl)cc1Br | . | . | . | . | . | 133
Cc1cc(C)c(-c2csc(NC(=O)c3cc([N+](=O)[O-])ccc3N3CCOCC3)n2)c(C)c1 | . | . | . | . | . | .
O=C(Nc1ncc(Cc2cccc(Cl)c2)s1)C1CCCO1 (stereo not given) | . | . | . | . | . | .
Cc1ccnc2nc(C(=O)Nc3ccc4c(c3)OCO4)nn12 | . | 4 | . | . | 51 | .
NS(=O)(=O)c1ccc2nc(NC(=O)c3ccc(Br)o3)sc2c1 | . | . | . | . | . | 129.1
COc1ccc(S(=O)(=O)N2CCCN(S(=O)(=O)c3ccc(OC)cc3C)CC2)c(C)c1 | . | . | . | . | . | .
Brc1ccc(C2=Nn3c(nnc3-c3n[nH]c4c3CCC4)SC2)cc1 | . | . | . | 94 | . | .
Cc1ccsc1C1Nc2ccccc2-c2nc3ccccc3n21 (stereo not given) | . | . | . | . | . | 129.1
CCN(CC)C(=S)NC(=O)c1cc(OC)c(OC)c(OC)c1 | . | . | . | . | . | .
Cc1ccc(C(=O)c2cc([N+](=O)[O-])ccc2N2CCOCC2)c(C)c1 | . | 5.36 | . | 94.0 | . | .
CC(=O)Nc1ccccc1-c1nc2ccccc2nc1OCC(=O)c1ccc2ccccc2c1 | . | . | . | . | . | .
COc1ccccc1Oc1ccc(N/C=C/C(=O)C(C)(C)C)cc1 | . | . | . | . | . | .
Cn1c(=O)c2c(=O)cc(NNC(=O)C(C)(C)C)[nH]c2n(C)c1=O | . | . | . | 45.7 | . | .
O=C(Cc1sc(Nc2ccccc2)nc1-c1ccccc1)NCc1ccccn1 | . | . | . | . | . | 130.4
COc1ccc(/C=C/C(=O)c2ccccn2)cc1 | . | . | . | . | 96 | .
COc1ccccc1C(=O)Nc1cccnc1 | . | . | . | . | . | .
COc1cccc(C(=O)Nc2ccc(N(C)C)cc2)c1OC | . | . | . | . | . | 142
CCNC(=O)C1CCCN(c2nc(C)cc(C)n2)C1 (stereo not given) | . | . | . | . | . | .
O=C(Nc1cccnc1)c1noc2c1CCCC2 | . | . | . | . | . | .
COc1ccc(-c2ccc3ccccc3n2)cc1 | 206 | 10 | . | . | 72 | .
Cn1cccc1/C=C1\Cc2ccccc2C1=O | 184 | 7.2 | . | . | 58 | 140
CC(C)(C)OC(=O)N[C@@H](Cc1ccccc1)c1nnc(S(=O)(=O)Cc2cccc(F)c2)o1 | . | . | . | 53 | . | .
Cc1ccc(NC(=O)COC(=O)c2ccc([N+](=O)[O-])s2)c(C)c1 | . | . | . | 58.1 | . | .
SMILES | APP 5'UTR act | NF-kB expr up | FLuc act counter | APP transl inh | FLuc inh counter | STAT1 act
COc1ccccc1C(=O)Nc1ccc2c(c1)OCO2 | . | . | . | . | . | 132
COc1cc(C(=O)Nc2cc(-c3nc4cc(C)ccc4o3)ccc2C)cc(OC)c1OC | . | . | . | . | 51 | .
Cc1cc(/C=C(\C#N)c2nc3ccccc3[nH]2)c(C)n1C | . | . | . | . | 78 | 142
Cn1nnc(NC(=O)c2ccc(C(C)(C)C)cc2)n1 | . | . | . | . | 79.8 | .
O=C(OCC(=O)N1CCOCC1)c1ccccc1SCC(=O)N1CCCC1 | . | . | . | . | . | .
N#Cc1c(NC(=O)c2cnn3cccnc23)sc2c1CCCC2 | . | . | . | . | . | .
CC1(C)CC(=O)C(C=NCc2ccc3c(c2)OCO3)=C(O)C1 | . | . | . | . | . | .
Nc1ccccc1C(=O)N/N=C1\C2CN3CCN(C2)CC1(c1ccccc1)C3 | . | . | . | . | . | 130
CCOC(=O)/C(N=Nc1sc(C(=O)OC)c(C)c1C(=O)OCC)=C(\O)CCl | . | . | . | . | . | .
COc1ccc(S(=O)(=O)N(C)C)cc1NCC(=O)Nc1ccc(Br)c(C)c1 | . | . | . | . | . | .
CS(=O)(=O)Cc1nc2ccccc2oc1=O | . | 4.65 | . | . | . | .
CCCCNC(=O)c1cc(-c2ccc(OC)c(OC)c2)on1 | . | . | . | . | . | .
CCC(=O)Oc1ccc(-c2nc(-c3cccnc3)no2)cc1 | . | . | . | . | 60.6 | .
Cc1ccc(NC(=O)Cn2cccc2)c(C)c1 | . | . | . | . | . | .
O=C(Cn1cnc2ccccc2c1=O)c1ccc2ccccc2c1 | . | . | . | . | . | .
Cc1ccccc1Cn1nnc(-c2ccc3c(c2)OCO3)n1 | . | . | . | . | . | .
COCc1cc(C)nc2sc(C(=O)Nc3nccs3)c(N)c12 | . | . | . | . | . | 132.1
Cc1ccc2nc(-c3ccc(SCC(=O)N4CCc5ccccc54)nc3)[nH]c2c1 | . | . | . | . | 78 | 131
C=CCC(C#Cc1ccc(C)cc1)N(CC)CC (stereo not given) | . | . | . | . | . | .
CC(=O)c1cnn(-c2nc3c(C)cccc3s2)c1C | . | 3.9 | . | . | . | .
CCOc1ccc(N/C=C\C(=O)c2ccc3c(c2)OCO3)cc1 | . | . | / | . | / | 131
CC(C)(C)/C(O)=C/c1nc2ccccc2[nH]c1=O | . | . | . | . | . | .
COc1ccc(/C=N/Nc2nc(Nc3ccccc3)nc(N3CCCC3)n2)cc1[N+](=O)[O-] | . | . | . | . | . | .
COc1ccc(-c2cc(=O)c3c(O)c(OC)c(O)cc3o2)cc1 | 152 | 9 | . | . | 90 | .
Cc1ccccc1-c1nc2cc(N)ccc2o1 | . | 4 | . | . | 55 | 141
SMILES | APP 5'UTR act | NF-kB expr up | FLuc act counter | APP transl inh | FLuc inh counter | STAT1 act
CC(C)N=c1scc(-c2ccco2)n1/N=C/c1ccc(O)c(O)c1 | . | 9.6 | . | . | . | .
CCOC(=O)c1sc(=S)n(C)c1NC(=O)c1ccccc1Cl | . | . | . | . | . | .
Cc1ccc2nc(-c3ccc(SCC(=O)O)nc3)[nH]c2c1 | . | . | . | . | . | .
Cc1nn2cc(-c3ccc(Cl)cc3)nc2s1 | 158 | 8 | . | . | . | .
CC(C)c1ccc2oc(-c3cc(N)ccc3O)nc2c1 | 158 | . | . | . | 93 | .
c1ccc(CSc2nnc(NC3=NCCCCC3)s2)cc1 | . | . | . | . | . | 140
Cc1ccc(N/C=C/C(=O)c2cccs2)cc1 | 214.2 | . | . | . | 96.9 | .
CCOc1ccc(C(=O)Nc2cccc(C)n2)cc1 | 143.7 | 4.57 | . | . | 79.0 | .
Cc1occc1-c1nc(-c2ccncc2)no1 | . | . | . | . | . | .
